Holding throughout (type): ADME, organism-based, Macaca mulatta
The nature of data set [1]: Drug level in normal rhesus monkey cerebellum assessed as standard uptake value at 152.9 MBq, iv after 12 mins by microPET. The settings on record: in vivo, 0.2 h. In a few lines:
(§1)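 One normal rhesus monkey received each tracer via the vena saphena, with 1 day between injections. Dynamic μPET ran 180 min for 18F tracers (5×60 s, 5×120 s, 9×300 s, 12×600 s) and 90 min for the 11C tracer (5×60 s, 5×120 s, 9×300 s, 3×600 s). Filtered back-projection reconstruction (RAMP filter) was used. Time-activity curves were drawn to give regional SUV.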

A short description of data set [2]: Drug level in normal rhesus monkey white matter assessed as standard uptake value at 152.9 MBq, iv after 32.5 mins by microPET. Particulars: in vivo.
The nature of data set [3]: Drug level in normal rhesus monkey white matter assessed as standard uptake value at 152.9 MBq, iv after 37.5 mins by microPET. The settings on record: in vivo, 0.625 h.
The nature of data set [4]: Drug level in normal rhesus monkey cerebellum assessed as standard uptake value at 152.9 MBq, iv after 0.5 mins by microPET. The settings on record: in vivo. In a few lines:
as §1

The nature of data set [5]: Drug level in normal rhesus monkey pons assessed as standard uptake value at 152.9 MBq, iv after 42.5 mins by microPET. The settings on record: in vivo.
Data set [6] is described as follows: Drug level in normal rhesus monkey pons assessed as standard uptake value at 152.9 MBq, iv after 57.5 mins by microPET. The settings on record: in vivo.
Data set [7] can be described thus: Drug level in normal rhesus monkey parietal cortex assessed as standard uptake value at 152.9 MBq, iv after 2.5 mins by microPET. The settings on record: in vivo.
Data set [8] in a line: Drug level in normal rhesus monkey thalamus assessed as standard uptake value at 109.4 MBq, iv after 111 mins by microPET. Particulars: in vivo.
Data set [9] can be described thus: Drug level in normal rhesus monkey pons assessed as standard uptake value at 109.4 MBq, iv after 32.5 mins by microPET. The settings on record: in vivo.
Data set [10] in a line: Drug level in normal rhesus monkey parietal cortex assessed as standard uptake value at 109.4 MBq, iv after 0.625 mins by microPET. Particulars: in vivo, 38 s.
Data set [11] can be described thus: Drug level in normal rhesus monkey white matter assessed as standard uptake value at 109.4 MBq, iv after 87 mins by microPET. The settings on record: in vivo, 1.45 h.
Data set [12] can be described thus: Drug level in normal rhesus monkey white matter assessed as standard uptake value at 109.4 MBq, iv after 111 mins by microPET. Particulars: in vivo.
Data set [13] can be described thus: Drug level in normal rhesus monkey thalamus assessed as standard uptake value at 109.4 MBq, iv after 0.375 mins by microPET. The settings on record: in vivo, 22 s.
A short description of data set [14]: Drug level in normal rhesus monkey thalamus assessed as standard uptake value at 109.4 MBq, iv after 9.5 mins by microPET. Particulars: in vivo.
A short description of data set [15]: Drug level in normal rhesus monkey cerebellum assessed as standard uptake value at 109.4 MBq, iv after 9.5 mins by microPET. Particulars: in vivo.
Data set [16] in a line: Drug level in normal rhesus monkey frontal cortex assessed as standard uptake value at 109.4 MBq, iv after 117 mins by microPET. Particulars: in vivo, 1.95 h.
The nature of data set [17]: Drug level in normal rhesus monkey white matter assessed as standard uptake value at 109.4 MBq, iv after 12.5 mins by microPET. Particulars: in vivo.
Data set [18] in a line: Drug level in normal rhesus monkey parietal cortex assessed as standard uptake value at 96.3 MBq, iv after 42.5 mins by microPET. The settings on record: in vivo.
Data set [19] is described as follows: Drug level in normal rhesus monkey thalamus assessed as standard uptake value at 96.3 MBq, iv after 3.5 mins by microPET. The settings on record: in vivo.
Data set [20] in a line: Drug level in normal rhesus monkey thalamus assessed as standard uptake value at 96.3 MBq, iv after 22.5 mins by microPET. Particulars: in vivo, 0.375 h.
Data set [21] in a line: Drug level in normal rhesus monkey pons assessed as standard uptake value at 96.3 MBq, iv after 1.5 mins by microPET. Particulars: in vivo, 0.025 h.
A short description of data set [22]: Drug level in normal rhesus monkey cerebellum assessed as standard uptake value at 96.3 MBq, iv after 6 mins by microPET. Particulars: in vivo, 0.1 h. In a few lines:
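Single normal rhesus monkey; each tracer given iv via the vena saphena, with 1 day between tracer injections. Dynamic μPET ran 180 min (5×60 s, 5×120 s, 9×300 s, 12×600 s). Images were reconstructed by filtered back projection with a RAMP filter. Regional time-activity curves were expressed as SUV.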

Data set [23] is described as follows: Drug level in normal rhesus monkey pons assessed as standard uptake value at 96.3 MBq, iv after 10 mins by microPET. Particulars: in vivo.
A short description of data set [24]: Drug level in normal rhesus monkey pons assessed as standard uptake value at 96.3 MBq, iv after 12 mins by microPET. Particulars: in vivo, 0.2 h.
The nature of data set [25]: Drug level in normal rhesus monkey pons assessed as standard uptake value at 96.3 MBq, iv after 22.5 mins by microPET. Particulars: in vivo, 0.375 h.
Data set [26] in a line: Drug level in normal rhesus monkey parietal cortex assessed as standard uptake value at 96.3 MBq, iv after 0.5 mins by microPET. The settings on record: in vivo.
A short description of data set [27]: Drug level in normal rhesus monkey white matter assessed as standard uptake value at 96.3 MBq, iv after 75 mins by microPET. The settings on record: in vivo, 1.25 h.
A short description of data set [28]: Drug level in normal rhesus monkey pons assessed as standard uptake value at 81.2 MBq, iv after 1.5 mins by microPET. Particulars: in vivo, 0.025 h.
A short description of data set [29]: Drug level in normal rhesus monkey pons assessed as standard uptake value at 81.2 MBq, iv after 4.5 mins by microPET. The settings on record: in vivo, 0.075 h.
The nature of data set [30]: Drug level in normal rhesus monkey parietal cortex assessed as standard uptake value at 81.2 MBq, iv after 2.5 mins by microPET. The settings on record: in vivo.
Data set [31] can be described thus: Drug level in normal rhesus monkey parietal cortex assessed as standard uptake value at 81.2 MBq, iv after 42.5 mins by microPET. Particulars: in vivo.
Data set [32] is described as follows: Drug level in normal rhesus monkey thalamus assessed as standard uptake value at 81.2 MBq, iv after 42.5 mins by microPET. The settings on record: in vivo.
Data set [33] can be described thus: Drug level in normal rhesus monkey thalamus assessed as standard uptake value at 81.2 MBq, iv after 95 mins by microPET. Particulars: in vivo.
The nature of data set [34]: Drug level in normal rhesus monkey frontal cortex assessed as standard uptake value at 81.2 MBq, iv after 57.5 mins by microPET. The settings on record: in vivo.
Data set [35] can be described thus: Drug level in normal rhesus monkey cerebellum assessed as standard uptake value at 81.2 MBq, iv after 135 mins by microPET. Particulars: in vivo, 2.25 h. The gist of the method: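 One normal rhesus monkey, each tracer given iv via the vena saphena (81.2, 96.3 or 109.4 MBq), with 1 day between tracer injections. Dynamic brain μPET over 180 min used frames of 5 × 60 s, 5 × 120 s, 9 × 300 s and 12 × 600 s. Images were reconstructed by filtered back projection with a RAMP filter. Regional time-activity curves were expressed as SUV.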

Data set [36] is described as follows: Drug level in normal rhesus monkey frontal cortex assessed as standard uptake value at 81.2 MBq, iv after 3.5 mins by microPET. The settings on record: in vivo.
A short description of data set [37]: Drug level in normal rhesus monkey frontal cortex assessed as standard uptake value at 81.2 MBq, iv after 32.5 mins by microPET. Particulars: in vivo.

The text below walks through data of ChEMBL document CHEMBL1154674, “Synthesis and evaluation of three 18F-labeled aminophenylbenzothiazoles as amyloid imaging agents” (J Med Chem, 2009).

For `[11CH3]Nc1ccc(-c2nc3ccc(O)cc3s2)cc1` [PITTSBURGH COMPOUND B], the SUV in data set [1] amounted to 2.252; in data set [2] it was 1.12; in data set [3], 1.095; in [4] it was 0.053; in data set [5] it was 1.179; in [6], 0.95. Besides, the SUV in [7] was determined as 1.106.
`Nc1ccc2nc(-c3ccc([18F])cc3)sc2c1`: the SUV in [8] was 4.72; in [9] it was 4.74; in data set [10], 1.52; in [11], 3.65; in data set [12] it was 3.82; in data set [13], 0.41. For the same compound, the SUV in [14] is recorded as 5.36; in data set [15] it was 5.44; in data set [16], 4.28; in data set [17], 3.01.
Turning to `CN(C)c1ccc2nc(-c3ccc([18F])cc3)sc2c1`, the SUV in data set [18] came out at 1.79; in [19] it was 2; in data set [20], 2.35; in data set [21] it was 0.8; in data set [22] it was 1.72; in data set [23] it was 1.57. Moreover, the SUV is given as 1.55 in [24], 1.78 in data set [25], 0.65 in data set [26] and 1.5 in [27].
Consider `CNc1ccc2nc(-c3ccc([18F])cc3)sc2c1`, for which the SUV was found to be 2.731 in [28]; 5.172 in data set [29]; 4.252 in data set [30]; 3.863 in [31]; 5.578 in data set [32]; 5.301 in data set [33]. Besides, the SUV stood at 5.004 in [34], 1.594 in data set [35], 5.355 in data set [36] and 5.574 in data set [37].
